Assay results published in ChEMBL document CHEMBL4610095, “chiro-Inositol Derivatives from Chisocheton paniculatus Showing Inhibition of Nitric Oxide Production” (J Nat Prod, 2020).

How the values were obtained:
RAW264.7 = assay: Antiinflammatory activity in mouse RAW264.7 cells assessed as reduction in LPS-induced NO production incubated for 24 hrs by Griess reagent based assay; assay type: functional, cell-based; conditions: RAW264.7, 24 h
Outline: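 RAW 264.7 cells seeded at 2×10^5 cells/well and held 24 h at 37 °C, 5% CO2. Cells treated with or without compounds at various concentrations plus LPS (1 μg/mL) for 24 h. Nitrite in cell-free supernatant read by Griess reaction (sulfanilamide/phosphoric acid, N-1-naphthylethylenediamine) at 540 nm against a NaNO2 standard curve. L-NMMA served as positive control. IC50 reported.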

[1] = Cytotoxicity against mouse RAW264.7 cells assessed as cell viability at 100 ug/ml by MTT assay; assay type: cell-based; conditions: read-out: Activity
Outline: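 Compounds tested at 100 μg/mL on RAW 264.7 cells seeded at 2×10^5 cells/well. Cells were co-stimulated with LPS (1 μg/mL) for 24 h at 37 °C. Viability of the remaining cells after supernatant removal was measured by MTT colorimetric assay.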

Row | SMILES | IC50 (RAW264.7) [µM] | viability at 100 ug/ml [1] [%]
1 | C/C=C(\CO)C(=O)O[C@H]1[C@H](OC(=O)C(C)CC)[C@H](O)[C@@H](OC(=O)C(C)CC)[C@@H](O)[C@@H]1OC(=O)/C(=C/C)CO (some centres not stated) | 62.9 | > 85
2 | C/C=C(\CO)C(=O)O[C@@H]1[C@@H](O)[C@H](OC(=O)/C(=C/C)CO)[C@H](OC(=O)C(C)CC)[C@@H](O)[C@H]1OC(=O)C(C)CC (some centres not stated) | 95.6 | > 85
3 | C/C=C(\C)C(=O)O[C@@H]1[C@@H](O)[C@@H](OC(=O)C(C)CC)[C@H](OC(=O)/C(=C/C)CO)[C@@H](OC(=O)/C(=C/C)CO)[C@@H]1O (some centres not stated) | 124 | > 85
4 | C/C=C(\C)C(=O)O[C@@H]1[C@H](O)[C@@H](O)[C@@H](OC(=O)/C(C)=C/C)[C@H](OC(=O)/C(=C/C)CO)[C@H]1OC(=O)/C(=C/C)CO | 56.7 | > 85

Compounds with a lower IC50 (RAW264.7), results first:

Row | IC50 (RAW264.7) [µM] | SMILES | viability at 100 ug/ml [1] [%]
5 | 20.3 | C/C=C(\C)C(=O)O[C@@H]1[C@H](O)[C@@H](OC(=O)C(C)CC)[C@@H](O)[C@H](OC(=O)/C(=C/C)CO)[C@H]1OC(=O)/C(=C/C)CO (some centres not stated) | > 85
6 | 7.1 | C/C=C(\C)C(=O)O[C@@H]1[C@H](O)[C@@H](OC(=O)C(C)CC)[C@@H](OC(=O)/C(=C/C)CO)[C@H](O)[C@H]1OC(=O)/C(=C/C)CO (some centres not stated) | > 85
